Measured values reported in ChEMBL document CHEMBL4118057, “Cytotoxic Bagremycins from Mangrove-Derived Streptomyces sp. Q22” (J Nat Prod, 2017).
Calls of active or inactive are those of the source. No cut-off for these calls is given here.

How the values were obtained:
U-87 MG [1] = assay: Cytotoxicity against human U87MG cells after 72 hrs by sulforhodamine B assay; assay type: functional, cell-based, U-87MG ATCC
Method in brief: (§1)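 SRB assay. C6 and U251 in DMEM with 10% FBS, SHG44 in RPMI-1640, all at 37 °C, 5% CO2. Cells adhered 24 h, then were exposed to a range of concentrations for 72 h. Fixed in cold 50% TCA at 4 °C for 1 h, stained with 0.4% SRB for 10 min, rinsed with 1% acetic acid. Dye dissolved in 10 mM Tris, OD read at 515 nm. Viability taken as treated/control OD; IC50 by logistic fit; n = 5.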

U-251 = assay: Cytotoxicity against human U251 cells after 72 hrs by sulforhodamine B assay; assay type: functional, cell-based; details: U-251, 72 h; method in brief: as §1
[2] = Cytotoxicity against human SHG44 cells after 72 hrs by sulforhodamine B assay; assay type: functional, cell-based; details: SHG-44, 72 h; method in brief: as §1
C6 = assay: Cytotoxicity against rat C6 cells after 72 hrs by sulforhodamine B assay; assay type: functional, cell-based; details: C6, 72 h; method in brief: as §1
U-87 MG [3] = assay: Induction of apoptosis in human U87MG cells assessed as increase in total apoptotic cells at 10 uM after 24 hrs by annexin-V-FITC/propidium iodide staining based flow cytometric method relative to control; assay type: functional, U-87MG ATCC
Method in brief: (§2)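 U87MG cells were exposed for 24, 48 or 72 h, and 1 × 10^6 cells were harvested and washed in cold PBS. They were stained in binding buffer with annexin V-FITC and PI for 15 min at room temperature. Flow cytometry used 488 nm excitation with emission at 530/575 nm. Early plus late apoptotic cells were summed, and the untreated control was subtracted.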

U-87 MG [4] = assay: Induction of apoptosis in human U87MG cells assessed as increase in total apoptotic cells at 10 uM after 48 hrs by annexin-V-FITC/propidium iodide staining based flow cytometric method relative to control; assay type: functional, U-87MG ATCC; method in brief: as §2
U-87 MG [5] = assay: Induction of apoptosis in human U87MG cells assessed as increase in total apoptotic cells at 10 uM after 72 hrs by annexin-V-FITC/propidium iodide staining based flow cytometric method relative to control; assay type: functional, U-87MG ATCC; method in brief: as §2
U-87 MG [6] = assay: Cell cycle arrest in human U87MG cells assessed as increase in accumulation at G0/G1 phase at 0.8 uM after 12 hrs by propidium iodide staining based flow cytometric method relative to control; assay type: functional, U-87MG ATCC
U-87 MG [7] = assay: Cell cycle arrest in human U87MG cells assessed as accumulation at S phase at 0.8 uM after 12 hrs by propidium iodide staining based flow cytometric method (reference value: 32.49%); assay type: functional, U-87MG ATCC
U-87 MG [8] = assay: Cell cycle arrest in human U87MG cells assessed as accumulation at G2/M phase at 0.8 uM after 12 hrs by propidium iodide staining based flow cytometric method (reference value: 9.37%); assay type: functional, U-87MG ATCC
Staphylococcus aureus = assay: Antimicrobial activity against methicillin-resistant Staphylococcus aureus ATCC 43300 after 12 hrs by micro broth dilution method; assay type: functional, organism-based
Method in brief: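 Test compounds serially diluted in 50% DMSO in broth microdilution plates. Each well received 2 μL of a 10^8 cf/mL culture, then incubated at 37 °C for 12 h overnight and read by eye. Clear wells and the next dilutions were plated on nutrient agar for 12 h at 37 °C. MIC was taken as the growth-inhibiting dilution. Gentamicin served as positive control.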

Escherichia coli = assay: Antimicrobial activity against Escherichia coli ATCC 25922 after 12 hrs by micro broth dilution method; assay type: functional, organism-based
Method in brief: (§3)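 Micro broth dilution: compound stock serially diluted with 50% DMSO (final volume 200 μL), inoculated with 2 μL of 10^8 cf/mL culture, incubated 37 °C for 12 h. Clear wells and the next dilutions plated on nutrient agar, incubated 37 °C for 12 h. MIC taken as the dilution that inhibited growth.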

Candida albicans = assay: Antimicrobial activity against Candida albicans after 12 hrs by micro broth dilution method; assay type: functional, organism-based; method in brief: as §3
U-87 MG [9] = assay: Induction of apoptosis in human U87MG cells assessed as increase in total apoptotic cells at 2.2 uM after 24 hrs by annexin-V-FITC/propidium iodide staining based flow cytometric method relative to control; assay type: functional, U-87MG ATCC; method in brief: as §2
U-87 MG [10] = assay: Induction of apoptosis in human U87MG cells assessed as increase in total apoptotic cells at 2.2 uM after 48 hrs by annexin-V-FITC/propidium iodide staining based flow cytometric method relative to control; assay type: functional, U-87MG ATCC; method in brief: as §2
U-87 MG [11] = assay: Induction of apoptosis in human U87MG cells assessed as increase in total apoptotic cells at 2.2 uM after 72 hrs by annexin-V-FITC/propidium iodide staining based flow cytometric method relative to control; assay type: functional, U-87MG ATCC; method in brief: as §2
U-87 MG [12] = assay: Induction of apoptosis in human U87MG cells assessed as increase in total apoptotic cells at 4.4 uM after 24 hrs by annexin-V-FITC/propidium iodide staining based flow cytometric method relative to control; assay type: functional, U-87MG ATCC; method in brief: as §2
U-87 MG [13] = assay: Induction of apoptosis in human U87MG cells assessed as increase in total apoptotic cells at 4.4 uM after 48 hrs by annexin-V-FITC/propidium iodide staining based flow cytometric method relative to control; assay type: functional, U-87MG ATCC; method in brief: as §2
U-87 MG [14] = assay: Induction of apoptosis in human U87MG cells assessed as increase in total apoptotic cells at 4.4 uM after 72 hrs by annexin-V-FITC/propidium iodide staining based flow cytometric method relative to control; assay type: functional, U-87MG ATCC; method in brief: as §2
U-87 MG [15] = assay: Cell cycle arrest in human U87MG cells assessed as increase in accumulation at G0/G1 phase at 2.2 uM after 12 hrs by propidium iodide staining based flow cytometric method relative to control; assay type: functional, U-87MG ATCC
U-87 MG [16] = assay: Cell cycle arrest in human U87MG cells assessed as increase in accumulation at G0/G1 phase at 4.4 uM after 12 hrs by propidium iodide staining based flow cytometric method relative to control; assay type: functional, U-87MG ATCC
U-87 MG [17] = assay: Cell cycle arrest in human U87MG cells assessed as increase in accumulation at G0/G1 phase at 8.8 uM after 12 hrs by propidium iodide staining based flow cytometric method relative to control; assay type: functional, U-87MG ATCC
U-87 MG [18] = assay: Cell cycle arrest in human U87MG cells assessed as accumulation at S phase at 2.2 uM after 12 hrs by propidium iodide staining based flow cytometric method (reference value: 32.49%); assay type: functional, U-87MG ATCC
U-87 MG [19] = assay: Cell cycle arrest in human U87MG cells assessed as accumulation at S phase at 4.4 uM after 12 hrs by propidium iodide staining based flow cytometric method (reference value: 32.49%); assay type: functional, U-87MG ATCC
U-87 MG [20] = assay: Cell cycle arrest in human U87MG cells assessed as accumulation at S phase at 8.8 uM after 12 hrs by propidium iodide staining based flow cytometric method (reference value: 32.49%); assay type: functional, U-87MG ATCC
U-87 MG [21] = assay: Cell cycle arrest in human U87MG cells assessed as accumulation at G2/M phase at 2.2 uM after 12 hrs by propidium iodide staining based flow cytometric method (reference value: 9.37%); assay type: functional, U-87MG ATCC
U-87 MG [22] = assay: Cell cycle arrest in human U87MG cells assessed as accumulation at G2/M phase at 4.4 uM after 12 hrs by propidium iodide staining based flow cytometric method (reference value: 9.37%); assay type: functional, U-87MG ATCC
U-87 MG [23] = assay: Cell cycle arrest in human U87MG cells assessed as accumulation at G2/M phase at 8.8 uM after 12 hrs by propidium iodide staining based flow cytometric method (reference value: 9.37%); assay type: functional, U-87MG ATCC

`COc1cccc2c1C(=O)c1c(O)c3c(c(O)c1C2=O)C[C@@](O)(C(=O)CO)C[C@@H]3O[C@H]1C[C@H](N)[C@H](O)[C@H](C)O1` [DOXORUBICIN] gave an IC50 (U-87 MG [1]) of 0.4 µM, an IC50 (U-251) of 3.3 µM and an IC50 [2] of 1.9 µM. It also gave an IC50 (C6) of 0.5 µM, an Activity (U-87 MG [3]) of 3.17% and an Activity (U-87 MG [4]) of 10.42%. The Activity (U-87 MG [5]) was 26.87%, the Activity (U-87 MG [6]) was 24.74% and the Activity (U-87 MG [7]) was 10.84%. It also gave an Activity (U-87 MG [8]) of 6.28%.

In the case of `C=Cc1ccc(OC(=O)c2ccc(O)c(N)c2S)cc1`, the Activity (Staphylococcus aureus) is reported as “inactive”, the Activity (Escherichia coli) is reported as “inactive” and the Activity (Candida albicans) is reported as “inactive”.

Work on `C=Cc1ccc(OC(=O)c2ccc(O)c(NC(C)=O)c2)cc1` yielded an IC50 (U-87 MG [1]) of 10.2 µM, an IC50 (U-251) of 9.7 µM and an IC50 [2] of 7.3 µM. For the same compound, the IC50 (C6) was 13.3 µM, the Activity (Staphylococcus aureus) was “inactive” and the Activity (Escherichia coli) was “inactive”. For the same compound, the Activity (Candida albicans) was “inactive”.

With `C=Cc1ccc(O)cc1` the Activity (Staphylococcus aureus) was “inactive”, the Activity (Escherichia coli) was “inactive” and the Activity (Candida albicans) was “inactive”.

For `C=Cc1ccc(OC(=O)c2ccc(O)c(N)c2SC[C@@H](NC(C)=O)C(=O)O)cc1`, the IC50 (U-87 MG [1]) was 2.2 µM, the IC50 (U-251) was 4.3 µM and the IC50 [2] was 2.4 µM. It also gave an IC50 (C6) of 6.4 µM, an Activity (U-87 MG [9]) of 0.96% and an Activity (U-87 MG [10]) of 20.59%. For the same compound, the Activity (U-87 MG [11]) was 58.32%, the Activity (U-87 MG [12]) was 3.36% and the Activity (U-87 MG [13]) was 61.16%. For the same compound, the Activity (U-87 MG [14]) was 93%, the Activity (U-87 MG [15]) was 5.71% and the Activity (U-87 MG [16]) was 16.18%. It also gave an Activity (U-87 MG [17]) of 20.56%, an Activity (U-87 MG [18]) of 27.23% and an Activity (U-87 MG [19]) of 16.76%. For the same compound, the Activity (U-87 MG [20]) was 13.77%, the Activity (U-87 MG [21]) was 8.92% and the Activity (U-87 MG [22]) was 8.92%. For the same compound, the Activity (U-87 MG [23]) was 7.53%, the Activity (Staphylococcus aureus) was “inactive” and the Activity (Escherichia coli) was “inactive”. For the same compound, the Activity (Candida albicans) was “inactive”.

With `C=Cc1ccc(OC(=O)c2ccc(O)c(N)c2)cc1` the Activity (Staphylococcus aureus) was “inactive”, the Activity (Escherichia coli) was “inactive” and the Activity (Candida albicans) was “inactive”.

With `C=Cc1ccc(OC(=O)c2ccc(O)cc2)cc1` the Activity (Staphylococcus aureus) was “inactive”, the Activity (Escherichia coli) was “inactive” and the Activity (Candida albicans) was “inactive”.

For `C=Cc1ccc(O[C@H]2O[C@H](CO)[C@H](O)[C@H](O)[C@H]2O)cc1`, the Activity (Staphylococcus aureus) was “inactive”, the Activity (Escherichia coli) was “inactive” and the Activity (Candida albicans) was “inactive”.

With `O=C1Oc2ccc(cc2)[C@H](O)CNc2cc1ccc2O` the Activity (Staphylococcus aureus) was “inactive”, the Activity (Escherichia coli) was “inactive” and the Activity (Candida albicans) was “inactive”.
